Results taken from ChEMBL document CHEMBL4219191, “Discovery of new A- and B-type laxaphycins with synergistic anticancer activity” (Bioorg Med Chem, 2018).
Starred links: 1 amine or outer side, 2 acyl side, 3 side chain; linkers in the order of their positions; H or OH if unused. Non-standard residues stand in square brackets, D forms with d. Residues, ends and D or L forms follow the SMILES beside them. dβ3hAhp = CCCCC[C@H](CC(=O)[*:2])N[*:1]; d(aIle) = CC[C@H](C)[C@@H](N)C(=O)O; Hyp = O=C(O)[C@@H]1C[C@@H](O)CN1; X1 = C/C=C(/N[*:1])C(=O)[*:2]; hSer = N[C@@H](CCO)C(=O)O

Experiments:
HCT-116 [1] = test: Synergistic antiproliferative activity against human HCT116 cells assessed as combination index at 0.32 uM after 48 hrs in presence of 3.2 uM laxaphycin A by MTT assay; assay type: functional
HCT-116 [2] = test: Synergistic antiproliferative activity against human HCT116 cells assessed as combination index at 0.32 uM after 48 hrs in presence of 10 uM laxaphycin A by MTT assay; assay type: functional
HCT-116 [3] = test: Synergistic antiproliferative activity against human HCT116 cells assessed as combination index at 0.032 uM after 48 hrs in presence of 1 uM laxaphycin A by MTT assay; assay type: functional
HCT-116 [4] = test: Synergistic antiproliferative activity against human HCT116 cells assessed as combination index at 1 uM after 48 hrs in presence of 32 uM laxaphycin A by MTT assay; assay type: functional
HCT-116 [5] = test: Synergistic antiproliferative activity against human HCT116 cells assessed as combination index at 3.2 uM after 48 hrs in presence of 32 uM laxaphycin A by MTT assay; assay type: functional
HCT-116 [6] = test: Antiproliferative activity against human HCT116 cells after 48 hrs by MTT assay; assay type: functional, cell-based; settings: HCT-116, 48 h
How it was run: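 HCT116 cells grown in DMEM with 10% FBS at 37 °C under 5% CO2. 10,000 cells per well were seeded and treated 24 h later with a concentration series in DMSO (0.5%). After 48 h more, MTT viability was read. Run in triplicate; IC50 by nonlinear regression.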

HCT-116 [7] = test: Synergistic antiproliferative activity against human HCT116 cells assessed as combination index at 1 uM after 48 hrs in presence of 10 uM laxaphycin A by MTT assay; assay type: functional
HCT-116 [8] = test: Synergistic antiproliferative activity against human HCT116 cells assessed as combination index at 32 uM after 48 hrs in presence of 320 uM laxaphycin A by MTT assay; assay type: functional
HCT-116 [9] = test: Synergistic antiproliferative activity against human HCT116 cells assessed as combination index at 10 uM after 48 hrs in presence of 100 uM laxaphycin A by MTT assay; assay type: functional
HCT-116 [10] = test: Synergistic antiproliferative activity against human HCT116 cells assessed as combination index at 0.1 uM after 48 hrs in presence of 3.2 uM laxaphycin A by MTT assay; assay type: functional
HCT-116 [11] = test: Synergistic antiproliferative activity against human HCT116 cells assessed as combination index at 0.1 uM after 48 hrs in presence of 1 uM laxaphycin A by MTT assay; assay type: functional
HCT-116 [12] = test: Synergistic antiproliferative activity against human HCT116 cells assessed as combination index at 320 uM after 48 hrs in presence of 32 uM laxaphycin B4 by MTT assay; assay type: functional
HCT-116 [13] = test: Synergistic antiproliferative activity against human HCT116 cells assessed as combination index at 3.2 uM after 48 hrs in presence of 0.32 uM laxaphycin B4 by MTT assay; assay type: functional
HCT-116 [14] = test: Synergistic antiproliferative activity against human HCT116 cells assessed as combination index at 32 uM after 48 hrs in presence of 1 uM laxaphycin B4 by MTT assay; assay type: functional
HCT-116 [15] = test: Synergistic antiproliferative activity against human HCT116 cells assessed as combination index at 1 uM after 48 hrs in presence of 0.032 uM laxaphycin B4 by MTT assay; assay type: functional
HCT-116 [16] = test: Synergistic antiproliferative activity against human HCT116 cells assessed as combination index at 100 uM after 48 hrs in presence of 10 uM laxaphycin B4 by MTT assay; assay type: functional
HCT-116 [17] = test: Synergistic antiproliferative activity against human HCT116 cells assessed as combination index at 3.2 uM after 48 hrs in presence of 0.1 uM laxaphycin B4 by MTT assay; assay type: functional
HCT-116 [18] = test: Synergistic antiproliferative activity against human HCT116 cells assessed as combination index at 10 uM after 48 hrs in presence of 1 uM laxaphycin B4 by MTT assay; assay type: functional
HCT-116 [19] = test: Synergistic antiproliferative activity against human HCT116 cells assessed as combination index at 10 uM after 48 hrs in presence of 0.32 uM laxaphycin B4 by MTT assay; assay type: functional
HCT-116 [20] = test: Synergistic antiproliferative activity against human HCT116 cells assessed as combination index at 1 uM after 48 hrs in presence of 0.1 uM laxaphycin B4 by MTT assay; assay type: functional
HCT-116 [21] = test: Synergistic antiproliferative activity against human HCT116 cells assessed as combination index at 32 uM after 48 hrs in presence of 3.2 uM laxaphycin B4 by MTT assay; assay type: functional

SMILES: CCCCCCC[C@@H]1CC(=O)N[C@@H](C(C)C)C(=O)N[C@H]([C@@H](O)C(C)C)C(=O)N[C@@H](CCO)C(=O)N[C@H]([C@@H](O)C(C)C)C(=O)N[C@@H](CCC(N)=O)C(=O)N(C)[C@@H]([C@@H](C)CC)C(=O)N[C@H]([C@@H](O)C(N)=O)C(=O)N[C@@H]([C@@H](C)O)C(=O)N2C[C@H](O)C[C@H]2C(=O)N[C@H](CC(C)C)C(=O)N[C@@H]([C@@H](C)O)C(=O)N1
- CI (HCT-116 [1]): 0.2909
- CI (HCT-116 [2]): 0.063
- CI (HCT-116 [3]): 5.267
- CI (HCT-116 [4]): 0.029
- CI (HCT-116 [5]): 0.0005
- IC50 (HCT-116 [6]): 1.7 µM
- CI (HCT-116 [7]): 0.1157
- CI (HCT-116 [8]): 0.0002
- CI (HCT-116 [9]): 0.0001
- CI (HCT-116 [10]): 0.121
- CI (HCT-116 [11]): 0.2457

SMILES: C/C=C1/NC(=O)[C@H](CCO)NC(=O)C[C@@H](CCCCC)NC(=O)CNC(=O)[C@H](CC(C)C)NC(=O)[C@@H]([C@@H](C)CC)NC(=O)[C@H](C(C)C)NC(=O)[C@@H](CC(C)C)NC(=O)[C@@H](Cc2ccccc2)NC(=O)[C@H](CCO)NC(=O)[C@@H]2C[C@@H](O)CN2C1=O (cyclo(G[dβ3hAhp][hSer][X1][Hyp][hSer][dF][dL]V[d(aIle)]L))
- IC50 (HCT-116 [6]): 29 µM

SMILES: C/C=C1/NC(=O)[C@H](CCO)NC(=O)C[C@@H](CCCCC)NC(=O)CNC(=O)[C@H](CC(C)C)NC(=O)[C@@H]([C@@H](C)CC)NC(=O)[C@H]([C@@H](C)CC)NC(=O)[C@@H](CC(C)C)NC(=O)[C@@H](Cc2ccccc2)NC(=O)[C@H](CCO)NC(=O)[C@@H]2C[C@@H](O)CN2C1=O [LAXAPHYCIN A] (cyclo(G[dβ3hAhp][hSer][X1][Hyp][hSer][dF][dL]I[d(aIle)]L))
- CI (HCT-116 [12]): 0.0002
- CI (HCT-116 [13]): 0.2909
- CI (HCT-116 [14]): 0.029
- CI (HCT-116 [15]): 5.267
- CI (HCT-116 [16]): 0.0001
- IC50 (HCT-116 [6]): 23 µM
- CI (HCT-116 [17]): 0.121
- CI (HCT-116 [18]): 0.1157
- CI (HCT-116 [19]): 0.063
- CI (HCT-116 [20]): 0.2457
- CI (HCT-116 [21]): 0.0005
